Calls of active or inactive are those of the source. The calls are words filed in the database; no cut-off is given here.
Columns and labels:
HepG2 [1] = test: Induction of apoptosis in human HepG2 cells assessed as intracellular free Ca2+ levels after 48 hrs by FL1 channel/FACS analysis; type: functional, cell-based
Outline: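 HepG2 seeded at 5.0 × 10^5 cells/mL, 24 h at 37 °C in 5% CO2, then treated 48 h (2.5–20 µM). Harvested cells were washed in ice-cold PBS and loaded with 4 µM Fluo-3/AM for 30 min. After trypsinizing, they were washed twice and resuspended in HEPES, and fluorescence was measured in the FL-1 channel by flow cytometry. Values are averages of at least three independent experiments.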

HepG2 [2] = test: Antiproliferative activity against human HepG2 cells at 0.1 uM after 24 hrs by MTT assay realtive to control; type: functional
Outline: (§1)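 MTT assay in triplicate wells. Cells (2 × 10^3/well) were attached 24 h, then treated at 0.1, 1, 10, 50 or 100 µM for 24, 48 or 72 h. MTT added for 4 h, SDS solubilisation, absorbance at 570/650 nm. Inhibition = 1 − (OD treated − blank)/(OD control − blank). Reported as mean ± SD of three independent experiments.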

A549 [3] = test: Antiproliferative activity against human A549 cells at 50 uM after 24 hrs by MTT assay relative to control; type: functional; outline: as §1
SH-SY5Y = test: Antiproliferative activity against human SH-SY5Y cells after 72 hrs by MTT assay; type: functional, cell-based
MCF7 = test: Antiproliferative activity against human MCF7 cells after 72 hrs by MTT assay; type: functional, cell-based; conditions: MCF7, 72 h
HepG2 [4] = test: Cytotoxicity against human HepG2 cells at 40 uM after 48 hrs by LDH release assay (reference value: 100%); type: functional
Outline: (§2)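 HepG2 seeded at 1.0 × 10^5 cells/well, grown 24 h at 37 °C in 5% CO2, then dosed for 48 h. LDH in supernatant read on plate reader per kit. Maximal release (100% cytotoxicity) came from lysis with 2% (V/V) lysate for 1 h at 37 °C; medium-only cells served as natural release. Triplicate, three independent runs.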

HepG2 [5] = test: Antiproliferative activity against human HepG2 cells at 1 uM after 72 hrs by MTT assay realtive to control; type: functional; outline: as §1
HepG2 [6] = test: Cell cycle arrest in human HepG2 assessed as accumulation at S phase after 48 hrs by propidium iodide-staining based flow cytometry; type: functional
Outline: (§3)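 HepG2 cells at 5.0 × 10^5/well were grown 24 h, then treated at 0, 2.5, 5.0 or 10.0 µM for 48 h alongside medium-only wells. Cells fixed in 70% ice-cold ethanol for ≥24 h, treated with RNase A at 37 °C for 30 min, then stained with propidium iodide for 30 min at 4 °C in the dark. DNA content read by flow cytometry. Average of at least three experiments.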

A549 [7] = test: Antiproliferative activity against human A549 cells at 1 uM after 72 hrs by MTT assay relative to control; type: functional; outline: as §1
HepG2 [8] = test: Cell cycle arrest in human HepG2 assessed as accumulation at S phase at 10 uM after 48 hrs by propidium iodide-staining based flow cytometry (reference value: 21.46%); type: functional; outline: as §3
A549 [9] = test: Antiproliferative activity against human A549 cells at 100 uM after 24 hrs by MTT assay relative to control; type: functional; outline: as §1
HepG2 [10] = test: Induction of apoptosis in human HepG2 cells assessed as early apoptotic cells at 2.5 uM after 48 hrs by Annexin V-FITC/propidium iodide double staining-based flow cytometry (reference value: 8.7%); type: functional
HepG2 [11] = test: Cytotoxicity against human HepG2 cells at 5 uM after 48 hrs by LDH release assay (reference value: 100%); type: functional; outline: as §2
HepG2 [12] = test: Induction of apoptosis in human HepG2 cells assessed as caspase-3 activity at 2.5 uM after 48 hrs by colorimetric assay relative to control; type: functional
Outline: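 After 48 h treatment, HepG2 were rinsed in ice-cold PBS and lysed 1–1.5 h on ice in buffer with 1% DTT. Lysate was spun at 10,000×g for 1 min at 4 °C; supernatant protein was measured by Bradford. Supernatant was mixed with 2× reaction buffer (1% DTT) plus caspase-3 chromogenic peptide substrate, held 4 h at 37 °C, and read at 405 nm.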

HepG2 [13] = test: Induction of apoptosis in human HepG2 cells assessed as convoluted nuclei formation at 2.5 to 20 uM after 48 hrs by Hoechst 33342/propidium iodide double staining based laser scanning confocal microscopy; type: functional, cell-based
Outline: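 HepG2 plated at 5.0 × 10^4 cells/well in DMEM with 10% FBS, 24 h at 37 °C, then treated 48 h (2.5–20 µM). After two ice-cold PBS washes, cells were stained with Hoechst 33342/PI mixed 1:1 for 30 min at 37 °C in the dark, washed three times, and imaged by laser scanning confocal microscopy at 200×.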

HepG2 [14] = test: Antiproliferative activity against human HepG2 cells at 10 uM after 72 hrs by MTT assay realtive to control; type: functional; outline: as §1
HepG2 [15] = test: Cytotoxicity against human HepG2 cells at 10 uM after 48 hrs by LDH release assay (reference value: 100%); type: functional
Outline: (§4)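 LDH release. HepG2 cells at 1.0 × 10^5/well were incubated 24 h at 37 °C, then treated at 2.5–40 µM for 48 h. Cells lysed with 2% lysate for 1 h gave the full-release (100%) reference; medium-only cells were the low control. LDH in the supernatant was measured per kit. Triplicates, three independent repeats.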

A549 [16] = test: Antiproliferative activity against human A549 cells at 100 uM after 72 hrs by MTT assay relative to control; type: functional; outline: as §1
HepG2 [17] = test: Cytotoxicity against human HepG2 cells at 2.5 uM after 48 hrs by LDH release assay (reference value: 100%); type: functional; outline: as §4
HepG2 [18] = test: Antiproliferative activity against human HepG2 cells at 100 uM after 48 hrs by MTT assay realtive to control; type: functional; outline: as §1
[19] = biological target: T1, Epidermal growth factor receptor (Homo sapiens, UniProt P00533); conditions: HEK293, at 0.0001 µM
HepG2 [20] = test: Cell cycle arrest in human HepG2 assessed as accumulation at G0/G1 phase at 5 uM after 48 hrs by propidium iodide-staining based flow cytometry (reference value: 69.40%); type: functional; outline: as §3
[21] = biological target: T1, Epidermal growth factor receptor; conditions: HEK293, at 0.1 µM
HepG2 [22] = test: Induction of apoptosis in human HepG2 cells assessed as late apoptotic cells at 5 uM after 48 hrs by Annexin V-FITC/propidium iodide double staining-based flow cytometry (reference value: 4.3%); type: functional
HepG2 [23] = test: Antiproliferative activity against human HepG2 cells at 50 uM after 72 hrs by MTT assay realtive to control; type: functional; outline: as §1
HepG2 [24] = test: Antiproliferative activity against human HepG2 cells after 24 hrs by MTT assay; type: functional, cell-based; conditions: HepG2, 24 h
Outline: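 MTT read-out. Cells seeded at 2 × 10^3/well, attached 24 h at 37 °C in 5% CO2, then exposed to 0.1–100 µM for 24, 48 or 72 h. MTT for 4 h, formazan dissolved in 10% SDS/NH4Cl for 10 h, absorbance at 570 nm corrected at 650 nm. % inhibition computed against untreated and blank wells. IC50 is the mean of at least three independent experiments.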

T1 sequence (P00533 whole entry): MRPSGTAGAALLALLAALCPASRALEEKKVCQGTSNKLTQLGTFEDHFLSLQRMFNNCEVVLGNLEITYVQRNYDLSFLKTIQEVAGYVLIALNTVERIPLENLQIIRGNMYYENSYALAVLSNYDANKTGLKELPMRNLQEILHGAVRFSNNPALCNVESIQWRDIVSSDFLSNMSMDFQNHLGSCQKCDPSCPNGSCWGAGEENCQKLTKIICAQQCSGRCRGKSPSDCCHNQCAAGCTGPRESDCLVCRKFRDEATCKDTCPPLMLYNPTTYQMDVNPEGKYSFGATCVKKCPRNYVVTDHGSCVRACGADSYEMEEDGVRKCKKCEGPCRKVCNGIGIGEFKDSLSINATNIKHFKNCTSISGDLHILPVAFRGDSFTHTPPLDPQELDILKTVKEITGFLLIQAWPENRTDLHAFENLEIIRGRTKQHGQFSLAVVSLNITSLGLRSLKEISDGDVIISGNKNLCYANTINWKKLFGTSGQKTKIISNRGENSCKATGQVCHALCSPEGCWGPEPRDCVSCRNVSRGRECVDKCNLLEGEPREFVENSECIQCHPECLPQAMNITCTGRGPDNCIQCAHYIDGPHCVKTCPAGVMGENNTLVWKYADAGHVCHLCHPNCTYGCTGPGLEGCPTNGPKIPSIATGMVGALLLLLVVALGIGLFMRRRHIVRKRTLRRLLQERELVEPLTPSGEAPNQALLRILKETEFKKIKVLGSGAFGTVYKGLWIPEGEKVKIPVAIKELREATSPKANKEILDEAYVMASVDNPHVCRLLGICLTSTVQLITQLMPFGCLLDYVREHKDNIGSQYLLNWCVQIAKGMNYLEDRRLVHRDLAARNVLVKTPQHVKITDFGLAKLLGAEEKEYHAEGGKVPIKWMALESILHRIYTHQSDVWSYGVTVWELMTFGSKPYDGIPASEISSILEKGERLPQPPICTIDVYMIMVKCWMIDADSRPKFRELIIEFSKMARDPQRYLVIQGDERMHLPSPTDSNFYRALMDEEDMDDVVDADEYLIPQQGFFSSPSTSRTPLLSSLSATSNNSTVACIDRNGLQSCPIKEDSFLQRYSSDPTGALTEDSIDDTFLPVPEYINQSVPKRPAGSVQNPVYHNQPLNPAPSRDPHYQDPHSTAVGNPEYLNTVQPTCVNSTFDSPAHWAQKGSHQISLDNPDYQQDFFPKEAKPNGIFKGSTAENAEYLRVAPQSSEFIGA

Question: Which Activity (HepG2 [1]) does the source give for COc1cc2c(Nc3ccc(C#N)cc3)ncnc2cc1OCCCN1CCC(c2ccccc2)CC1 here?
Answer: Dose-dependent effect

Question: What about the Activity (HepG2 [2]) of the same compound?
Answer: 4.4%

Question: What about the Activity (A549 [3]) of the same compound?
Answer: 85.3%

Question: And the IC50 (SH-SY5Y)?
Answer: 7.77 µM

Question: What about the IC50 (MCF7) of the same compound?
Answer: 9.8 µM

Question: And the Activity (HepG2 [4])?
Answer: 41.17%

Question: And the Activity (HepG2 [5])?
Answer: 13.7%

Question: What about the Activity (HepG2 [6]) of the same compound?
Answer: Dose-dependent effect

Question: What about the Activity (A549 [7]) of the same compound?
Answer: 1.5%

Question: What about the Activity (HepG2 [8]) of the same compound?
Answer: 29.72%

Question: What about the Activity (A549 [9]) of the same compound?
Answer: 91.8%

Question: And the Activity (HepG2 [10])?
Answer: 48.6%

Question: And the Activity (HepG2 [11])?
Answer: 50.11%

Question: And the Activity (HepG2 [12])?
Answer: 138%

Question: And the Activity (HepG2 [13])?
Answer: Active

Question: And the Activity (HepG2 [14])?
Answer: 63.6%

Question: And the Activity (HepG2 [15])?
Answer: 69.27%

Question: And the Activity (A549 [16])?
Answer: 95.5%

Question: What about the Activity (HepG2 [17]) of the same compound?
Answer: 39.65%

Question: And the Activity (HepG2 [18])?
Answer: 102%

Question: What about the inhibition [19] of the same compound?
Answer: 39.1%

Question: And the Activity (HepG2 [20])?
Answer: 65.53%

Question: What about the inhibition [21] of the same compound?
Answer: 73.1%

Question: What about the Activity (HepG2 [22]) of the same compound?
Answer: 2%

Question: What about the Activity (HepG2 [23]) of the same compound?
Answer: 96.5%

Question: And the IC50 (HepG2 [24])?
Answer: 13 µM

— ChEMBL document CHEMBL4130355, “Development of a series of novel 4-anlinoquinazoline derivatives possessing quinazoline skeleton: Design, synthesis, EGFR kinase inhibitory efficacy, and evaluation of anticancer activities in vitro” (Eur J Med Chem, 2017)
